# Results taken from article PMC3999706 (Biochemistry, 2013).
# Values joined by “and” are separate entries in the source; they are usually repeats but may differ in a detail not shown here. Identical values can stand only once. Like-named read-outs stand apart in the source and are kept apart here.
# Columns and labels:
# sGC = details: 6c complex, ref [5], cited from earlier work
# Ferrous Ns H-NOX = details: ref [5], cited from earlier work
# Fe(II) Vc H-NOX [1] = test: Stopped-flow kinetics and affinity of gaseous ligand binding to Fe; design: species or system Vibrio cholerae; details: for koff / Kd: Fe(II) Vc H-NOX, NO: 6c complex; for koff: displacement method; for Kd: calculated from kon and koff; for koff of 5c Vc H-NOX-NO complex, fast phase / koff of 5c Vc H-NOX-NO complex, slow phase: displacement with CO/dithionite
# Fe(III) Vc H-NOX = Fe(III) Vc H-NOX (Vibrio cholerae, UniProt Q9KLM3); test: biochemical; type: binding
# Fe(II) Vc H-NOX [2] = test: Autoxidation of Fe; type: biochemical, Vibrio cholerae
# Method in brief: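 Recombinant Vc H-NOX was expressed in E. coli Rosetta 2(DE3)pLysS (heme and δ-aminolevulinic acid supplemented, IPTG, 48 h at 20 °C) and purified on TALON resin. The anaerobic Fe(II) protein was mixed with O2 by stopped-flow in 20 mM HEPES pH 7.3, 50 mM NaCl, 10% glycerol. Spectral changes were followed by diode-array over 65.5 s, and kobs was taken from single-exponential fits under pseudo-first-order conditions.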
# Fe(II) Ns H-NOX = details: ref [14]; cited from earlier work
# [3] = estimated by computer simulation of A420 time courses
molecule,measurement,setting,value
"[C-]#[O+] [CO, Carbon monoxide]",Kd,sGC; read-out: affinity of CO for sGC (KD),260 µM
same,Kd,Ferrous Ns H-NOX; read-out: KD(CO) of ferrous Ns H-NOX,1.4 µM
same,koff,Fe(II) Vc H-NOX [1]; 24 °C,0.85 s⁻¹
same,Kd,Fe(II) Vc H-NOX [1],0.77 µM
"c1c[nH]cn1 [Im, imidazole]",Kd,Fe(III) Vc H-NOX,4200 µM
O=O [O2],Kd,"Ferrous Ns H-NOX; read-out: KD for O2 of Ns H-NOX, measured using a high pressure cell",13000 µM
same,second order reaction rate constant (slope of kobs versus [O2]),"Fe(II) Vc H-NOX [2]; 3 μM Fe(II) Vc H-NOX, 100-600 μM O2, 24 °C, A429",4.8 M⁻¹ s⁻¹
same,autoxidation rate of Fe(II) Vc H-NOX to ferric state (k4),Fe(II) Vc H-NOX [2]; k4 = slope × KD(O2),0.06 s^−1 and ~ 0.06 s^−1
same,autoxidation rate of Fe(II) Ns H-NOX,Fe(II) Ns H-NOX,~ 0.05 hr^−1 and 0.05 hr^−1
nitric oxide [NO],Kd,sGC; read-out: affinity of NO for sGC (KD),0.054 µM
same,Kd,Ferrous Ns H-NOX; read-out: KD(NO) of ferrous Ns H-NOX,0.00017 µM
same,koff,Fe(II) Vc H-NOX [1]; 24 °C,0.3 s⁻¹
same,Kd,Fe(II) Vc H-NOX [1],0.00027 µM
same,k1 (second NO binding to 6c complex),Fe(II) Vc H-NOX [1]; [3],2.5e+07 M⁻¹ s⁻¹
same,k-1 (dissociation of quaternary complex),Fe(II) Vc H-NOX [1]; [3],4500 s⁻¹
same,k2 (limiting rate of 5c heme-NO complex formation),"Fe(II) Vc H-NOX [1]; excess NO, hyperbolic fit of kobs versus [NO], 24 °C",720 s⁻¹
same,"koff of 5c Vc H-NOX-NO complex, fast phase","Fe(II) Vc H-NOX [1]; excess NO, 29% overall reaction",0.01 s⁻¹
same,"koff of 5c Vc H-NOX-NO complex, slow phase","Fe(II) Vc H-NOX [1]; excess NO, 71% overall reaction",0.001 s⁻¹
same,overall conversion rate of 6c to 5c Vc H-NOX-NO complex,"Fe(II) Vc H-NOX [1]; stoichiometric NO (2.5 μM each), 24 °C, global analysis",~ 0.01 s^−1
same,"koff of 5c Vc H-NOX-NO complex, fast phase","Fe(II) Vc H-NOX [1]; stoichiometric NO, 16% overall reaction",0.01 s⁻¹
same,"koff of 5c Vc H-NOX-NO complex, slow phase","Fe(II) Vc H-NOX [1]; stoichiometric NO, 84% overall reaction",0.001 s⁻¹
same,k-2 (re-association of NO with 5c Vc H-NOX),Fe(II) Vc H-NOX [1]; y-intercept of kobs versus low [NO],1.9 s⁻¹
